Results on 2 molecules are retold here after ChEMBL document CHEMBL6134900 (J Med Chem, 2025).

Data set [1] deals with Transcriptional coactivator YAP1 (Homo sapiens) (UniProt P46937). In words: Induction of YAP1 phosphorylation at S109 residue in human H322 cells harboring SMARCA4 mutant at 1 uM incubated for 96 hrs by immunoblot analysis. In kind it is cell-based. The following applies: filed as activator. (In western blotting, separated proteins are transferred to a membrane and probed.)

Data set [2] is described as follows: Drug metabolism in mouse liver microsomes assessed as Mono-oxygenation mediated M2 metabolite formation at 10 uM incubated for 60 mins by LC-UV-HRMS analysis. The data set is classed as ADME, Microsome. The following applies: 1 h. The gist of the method: (§1)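 Compound at 10 μM incubated with mouse liver microsomes at 37 °C for 60 min. Metabolites detected by LC-UV-HRMS, structures proposed from MS and MS2 data, and each metabolite given as a percentage.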
A general note: Liver microsomes are a subcellular fraction often used to study metabolism.

The nature of data set [3]: Drug concentration in CRBN I391V mutant mouse plasma at 10 mg/kg, po administered once daily for 3 days and measured at 24 hrs post last dose. The data set is classed as ADME, organism-based. The following applies: time 3 day. The gist of the method: (§2)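 Oral dosing once daily for 3 days: 5–80 mg/kg in C57BL/6 mice, 10–80 mg/kg in CrbnI391V mice. Euthanized 24 h after last dose. Plasma drug level measured. Spleen SMARCA2 by Western blot against actin loading control, relative to vehicle.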

Data set [4] in a line: Drug concentration in CRBN I391V mutant mouse plasma at 80 mg/kg, po administered once daily for 3 days and measured at 24 hrs post last dose. The data set is classed as ADME, organism-based. The following applies: time 3 day. The gist of the method: as §2
For data set [5], the target named is T1, Protein cereblon/SWI/SNF-related matrix-associated actin-dependent regulator of chromatin subfamily A member 2 (Homo sapiens, UniProt P51531+Q96SW2). As to the kind of experiment: PROTAC activity at CRBN/SMARCA2 in human H322 cells harboring SMARCA4 mutant assessed as induction of SMARCA2 degradation at 0.1 uM in presence of Gen-1 by immunoblot analysis. The data set is classed as cell-based.

In data set [6] the target is T1, Protein cereblon/SWI/SNF-related matrix-associated actin-dependent regulator of chromatin subfamily A member 2. As to the kind of experiment: PROTAC activity at CRBN/SMARCA2 in human H322 cells harboring SMARCA4 mutant assessed as induction of SMARCA2 degradation at 0.1 uM in presence of pomalidomide by immunoblot analysis. In kind it is cell-based.
For data set [7] the target is unchanged. As to the kind of experiment: PROTAC activity at CRBN/SMARCA2 in human NCI-H1792 cells harboring wild type SMARCA4 assessed as reduction in SMARCA2 protein level at 20 nM incubated for 24 hrs by TMT mass spectrometric analysis. In kind it is cell-based.
Data set [8] in a line: Drug metabolism in mouse liver microsomes assessed as hydrolysis mediated M3 metabolite formation at 10 uM incubated for 60 mins by LC-UV-HRMS analysis. The data set is classed as ADME, Microsome. The following applies: 1 h. The gist of the method:
as §1

Data set [9] is described as follows: AUC (0 to infinity) in male CD-1 (ICR) mouse at 25 mg/kg, po measured up to 24 hrs by LC-MS/MS analysis. The data set is classed as ADME, organism-based. The following applies: in vivo. The gist of the method:
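Single 25 mg/kg dose. IP vehicle was 5% DMSO/5% solutol/90% water at 1.25 mg/mL, final pH 4.39, clear solution. Oral vehicle was 0.5% methylcellulose/0.2% Tween 80 in water, opaque suspension. Plasma sampled at 0.25, 0.5, 1, 2, 4, 8 and 24 h. Plasma protein-precipitated with internal standard in acetonitrile, then LC-MS/MS. n = 3 mice per time point, mean.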

A short description of data set [10]: In vivo PROTAC activity at CRBN/SMARCA2 in female athymic nude mouse xenografted with human NCI-H2023 cells harboring SMARCA4 mutant assessed as SMARCA2 degradation at 5 mg/kg, po administered once daily via gavage for 19 days by Western blotting analysis relative to control. The data set is classed as functional. The following applies: time 19 day. The gist of the method: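 Female nude mice aged 6–8 weeks carried subcutaneous flank xenografts in PBS/Matrigel 1:1: H2023 at 10 × 10^6 cells or HCC515 at 5 × 10^6 cells. Randomised below 200 mm3. 5 mg/kg or vehicle given by oral gavage once daily for 19 days in 0.5% methylcellulose with Tween-80 (0.2% for H2023, 1% for HCC515). Tumours collected 24 h after dosing. SMARCA2 measured by Western blot against β-actin, relative to vehicle.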

Another data set relates to NCI-H2030. As to the kind of experiment: Inhibition of ERK phosphorylation in human NCI-H2030 cells harboring KRAS G12C mutant/SMARCA4 mutant assessed as reduction in p-ERK level at 1.25 uM incubated for 48 hrs in presence of sotorasib by Western blotting analysis. In kind it is cell-based.

Calls of active or inactive are those of the source. The rule behind the calls is not given here.

Chain of Transcriptional coactivator YAP1 (Homo sapiens) (P46937 whole entry): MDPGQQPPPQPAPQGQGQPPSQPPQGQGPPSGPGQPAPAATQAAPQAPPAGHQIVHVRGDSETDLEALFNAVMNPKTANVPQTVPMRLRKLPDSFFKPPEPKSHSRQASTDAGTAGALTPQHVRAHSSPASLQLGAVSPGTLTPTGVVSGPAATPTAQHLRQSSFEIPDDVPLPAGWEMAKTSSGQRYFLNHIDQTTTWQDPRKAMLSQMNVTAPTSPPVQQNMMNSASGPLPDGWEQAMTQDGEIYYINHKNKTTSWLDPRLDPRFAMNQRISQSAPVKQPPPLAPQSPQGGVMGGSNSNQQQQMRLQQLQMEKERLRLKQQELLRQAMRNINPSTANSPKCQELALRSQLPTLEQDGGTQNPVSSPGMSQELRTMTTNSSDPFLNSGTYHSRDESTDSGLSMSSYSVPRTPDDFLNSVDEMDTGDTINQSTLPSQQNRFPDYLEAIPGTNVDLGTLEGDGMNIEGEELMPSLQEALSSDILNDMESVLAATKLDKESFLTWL

Take `Nc1nnc(-c2ccccc2O)cc1N1CCN(Cc2ccc(N3CCC(CN4CCN(c5ccc6c(c5)C(=O)N(C5CCC(=O)NC5=O)C6=O)CC4)CC3)c(F)c2)CC1` (stereo unspecified): the outcome in data set [1] was Active. For the same molecule, the Drug metabolism result in data set [2] was “metabolite_detected”. For the same molecule, the results for the concentration at 72 h in [3] and in data set [4] were 1000 nM and 2450 nM, respectively.

Take `Nc1nnc(-c2ccccc2O)cc1N1CCN(Cc2ccc(N3CCN(CCOc4cccc5c4C(=O)N(C4CCC(=O)NC4=O)C5=O)CC3)c(F)c2)CC1` (stereo unspecified): the outcome in [5] and in data set [6] was inactive. Moreover, the outcome in [7] was Active. For the same molecule, the Drug metabolism entry in data set [8] is “metabolite_detected”. In data set [9], the AUC (usually concentration integrated over time) was determined as 5122 ng·h/mL. In addition, in data set [10], the Activity amounted to 76%. In the data set with NCI-H2030, the inhibition result was “Active”.
